According to ChEMBL document CHEMBL1129267, “Aryl 1-but-3-ynyl-4-phenyl-1,2,3,6-tetrahydropyridines as potential antipsychotic agents: synthesis and structure-activity relationships” (J Med Chem, 1996):

Legend:
D(2) dopamine receptor [1] = target: T1, D(2) dopamine receptor (Rattus norvegicus, UniProt P61169); experiment: Compound was evaluated for their affinity against dopamine receptor D2 by displacing [3H]-spiperone in rat striatal membrane; assay type: cell membranes, Striatum
How it was run: (§1)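 Rat striatal membranes; [³H]spiperone 0.2 nM final; nonspecific binding defined with (+)-butaclamol 1.0 µM final. Four to six concentrations, each run in triplicate; Ki obtained by nonlinear regression analysis.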

Mus musculus [2] = experiment: (§2) Compound was tested for the inhibition of locomotor activity (LMA)by administering Intraperitoneally in mouse.; assay type: functional; details: ip
Rattus norvegicus [3] = experiment: Compound was tested for the inhibition of locomotor activity (LMA)by administering orally in rat; assay type: functional; details: po
How it was run: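 Rats dosed orally 1 h before a 30 min test in darkened cylindrical photobeam chambers. Percent inhibition of locomotor activity relative to vehicle-treated animals; ED50 derived from three to six doses, n = 6-18 animals/dose.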

Monkey = experiment: Compound was tested for inhibition of conditioned avoidance after administering perorally(po) in squirrel monkeys; assay type: functional; details: Cebidae, in Saimiri
Rattus norvegicus [4] = experiment: Percent decrease of the firing rate of rat substantia nigra DA neurons at a dose of 2.5 mg/kg ip; assay type: functional; details: route intraperitoneal
D(1A) dopamine receptor = D(1A) dopamine receptor (Rattus norvegicus, UniProt P18901); assay type: cell membranes, Brain, Membrane
Sequence of D(1A) dopamine receptor (P18901 whole entry): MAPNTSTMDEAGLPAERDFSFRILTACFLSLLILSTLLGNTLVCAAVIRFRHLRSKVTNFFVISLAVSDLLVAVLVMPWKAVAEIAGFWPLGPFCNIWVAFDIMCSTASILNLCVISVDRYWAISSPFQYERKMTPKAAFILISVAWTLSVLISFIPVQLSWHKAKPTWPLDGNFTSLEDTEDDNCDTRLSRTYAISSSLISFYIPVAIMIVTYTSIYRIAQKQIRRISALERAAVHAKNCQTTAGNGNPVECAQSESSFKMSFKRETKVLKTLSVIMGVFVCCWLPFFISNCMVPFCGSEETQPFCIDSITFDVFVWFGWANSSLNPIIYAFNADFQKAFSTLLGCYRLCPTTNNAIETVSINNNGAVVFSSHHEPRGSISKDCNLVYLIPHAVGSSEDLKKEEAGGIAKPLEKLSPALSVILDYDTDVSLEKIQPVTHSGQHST

D(2) dopamine receptor [5] = target: T1, D(2) dopamine receptor; experiment: Binding affinity at Dopamine receptor D2 in rat striatal membrane by [3H]spiperone displacement.; assay type: cell membranes, Striatum; how it was run: as §1
[6] = target: T2, 5-hydroxytryptamine receptor 1A (Rattus norvegicus, UniProt P19327); experiment: Binding affinity against serotonin 5-hydroxytryptamine 1A receptor using radioligand [3H]8-OH-DPAT binding assay
T2 sequence (P19327 whole entry): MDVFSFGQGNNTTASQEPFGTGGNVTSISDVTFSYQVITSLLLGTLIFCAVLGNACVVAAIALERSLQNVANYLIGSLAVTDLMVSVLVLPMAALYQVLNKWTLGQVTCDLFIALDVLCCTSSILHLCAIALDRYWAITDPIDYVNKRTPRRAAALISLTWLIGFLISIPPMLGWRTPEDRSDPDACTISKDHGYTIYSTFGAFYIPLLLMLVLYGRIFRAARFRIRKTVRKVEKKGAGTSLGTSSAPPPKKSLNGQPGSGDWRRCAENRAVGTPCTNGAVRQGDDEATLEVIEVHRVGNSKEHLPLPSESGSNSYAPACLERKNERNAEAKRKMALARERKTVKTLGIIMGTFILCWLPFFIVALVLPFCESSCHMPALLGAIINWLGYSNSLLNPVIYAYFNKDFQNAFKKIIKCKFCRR
How it was run: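 Rat hippocampal membranes labelled with [³H]-8-OH-DPAT (0.4 nM final); nonspecific binding with 8-OH-DPAT (1 µM).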

D(2) dopamine receptor [7] = target: T1, D(2) dopamine receptor; experiment: Binding affinity against Dopamine receptor D2 in CHO-K1 cells using radioligand [3H]NPA binding assay; assay type: cell-based
D(2) dopamine receptor [8] = target: D(2) dopamine receptor (Homo sapiens, UniProt P14416); experiment: […] Dopamine receptor D2 mitogenesis measured as [3H]thymidine incorporation in CHO p-5 cells expressing human D2 receptors
Sequence of D(2) dopamine receptor (Homo sapiens, UniProt P14416) (P14416 whole entry): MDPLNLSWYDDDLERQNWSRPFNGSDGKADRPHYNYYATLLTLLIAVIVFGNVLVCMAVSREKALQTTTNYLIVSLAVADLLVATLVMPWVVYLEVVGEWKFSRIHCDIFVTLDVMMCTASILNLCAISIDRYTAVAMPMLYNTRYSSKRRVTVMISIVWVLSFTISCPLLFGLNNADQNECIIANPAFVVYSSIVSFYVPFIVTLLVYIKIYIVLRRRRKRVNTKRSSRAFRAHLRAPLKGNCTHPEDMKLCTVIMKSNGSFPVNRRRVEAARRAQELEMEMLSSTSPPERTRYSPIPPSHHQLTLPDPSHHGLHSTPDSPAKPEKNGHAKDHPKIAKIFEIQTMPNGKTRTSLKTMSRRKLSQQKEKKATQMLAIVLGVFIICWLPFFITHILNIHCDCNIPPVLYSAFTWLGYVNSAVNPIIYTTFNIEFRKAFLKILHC
How it was run: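 CHO p-5 cells transfected with human D2L are grown 2 days at 37 °C in medium with 10% calf serum, rinsed, and switched to serum-free medium plus compound in water. After 16-17 h, [³H]thymidine (1 µCi/well) is added for 4 h; cells are harvested onto filters and counted.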

D(4) dopamine receptor = target: T3, D(4) dopamine receptor (Homo sapiens, UniProt P21917); experiment: Binding affinity against human Dopamine receptor D4 in CHO-K1 cells using [3H]spiperone as radioligand; assay type: cell-based
T3 sequence (P21917 whole entry): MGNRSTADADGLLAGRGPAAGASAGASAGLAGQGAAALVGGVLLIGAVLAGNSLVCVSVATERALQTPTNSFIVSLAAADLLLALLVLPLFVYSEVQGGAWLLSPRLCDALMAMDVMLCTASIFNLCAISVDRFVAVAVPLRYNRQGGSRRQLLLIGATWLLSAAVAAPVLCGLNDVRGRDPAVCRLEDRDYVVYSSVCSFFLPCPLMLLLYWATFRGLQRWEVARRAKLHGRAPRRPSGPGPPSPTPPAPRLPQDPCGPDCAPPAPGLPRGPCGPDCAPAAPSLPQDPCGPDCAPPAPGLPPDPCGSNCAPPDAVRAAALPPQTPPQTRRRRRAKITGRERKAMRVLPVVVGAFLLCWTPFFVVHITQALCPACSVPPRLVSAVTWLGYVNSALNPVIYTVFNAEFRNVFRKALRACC
How it was run: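 Human D4.2 receptor expressed in CHO K1 cells; [³H]spiperone 0.2 nM final; nonspecific binding defined with haloperidol 1.0 µM final.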

D(3) dopamine receptor = D(3) dopamine receptor (Homo sapiens, UniProt P35462); experiment: Binding affinity against human Dopamine receptor D3 in CHO-K1 cells using [3H]spiperone as radioligand; assay type: cell-based
Sequence of D(3) dopamine receptor (P35462 whole entry): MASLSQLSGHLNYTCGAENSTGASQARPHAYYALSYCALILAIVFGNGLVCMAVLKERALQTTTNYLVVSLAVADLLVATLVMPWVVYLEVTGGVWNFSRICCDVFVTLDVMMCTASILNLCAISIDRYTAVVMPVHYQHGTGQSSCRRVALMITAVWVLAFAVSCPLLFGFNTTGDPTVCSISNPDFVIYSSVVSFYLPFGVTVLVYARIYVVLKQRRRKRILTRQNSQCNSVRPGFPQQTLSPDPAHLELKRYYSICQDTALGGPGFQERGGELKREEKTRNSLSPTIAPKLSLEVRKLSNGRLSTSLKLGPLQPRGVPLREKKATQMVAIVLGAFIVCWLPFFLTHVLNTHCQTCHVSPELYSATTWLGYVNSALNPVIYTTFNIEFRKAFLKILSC

Rattus norvegicus [9] = experiment: In vivo inhibition of locomotor activity in the rat following p.o. administration.; assay type: functional; details: po
[10] = target: T4, Adrenergic receptor alpha-1 (Rattus norvegicus, UniProt P15823+P23944+P43140); experiment: Binding affinity against Alpha-1 adrenergic receptor using radioligand [3H]prazosin binding assay.; assay type: protein assay
T4 sequence (P15823 whole entry): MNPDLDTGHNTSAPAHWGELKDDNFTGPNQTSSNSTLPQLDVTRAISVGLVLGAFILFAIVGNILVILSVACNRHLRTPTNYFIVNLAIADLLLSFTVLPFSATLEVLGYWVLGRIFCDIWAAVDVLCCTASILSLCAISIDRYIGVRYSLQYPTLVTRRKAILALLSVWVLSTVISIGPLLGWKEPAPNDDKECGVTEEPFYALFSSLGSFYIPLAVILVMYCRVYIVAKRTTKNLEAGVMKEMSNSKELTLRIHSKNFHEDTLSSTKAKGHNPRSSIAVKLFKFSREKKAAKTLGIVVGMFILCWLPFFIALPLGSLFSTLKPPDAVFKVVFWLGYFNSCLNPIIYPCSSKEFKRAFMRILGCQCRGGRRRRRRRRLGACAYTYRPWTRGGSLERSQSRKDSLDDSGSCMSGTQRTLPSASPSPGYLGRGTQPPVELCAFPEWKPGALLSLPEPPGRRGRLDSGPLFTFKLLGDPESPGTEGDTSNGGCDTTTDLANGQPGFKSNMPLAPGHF
T4 sequence (P23944 whole entry): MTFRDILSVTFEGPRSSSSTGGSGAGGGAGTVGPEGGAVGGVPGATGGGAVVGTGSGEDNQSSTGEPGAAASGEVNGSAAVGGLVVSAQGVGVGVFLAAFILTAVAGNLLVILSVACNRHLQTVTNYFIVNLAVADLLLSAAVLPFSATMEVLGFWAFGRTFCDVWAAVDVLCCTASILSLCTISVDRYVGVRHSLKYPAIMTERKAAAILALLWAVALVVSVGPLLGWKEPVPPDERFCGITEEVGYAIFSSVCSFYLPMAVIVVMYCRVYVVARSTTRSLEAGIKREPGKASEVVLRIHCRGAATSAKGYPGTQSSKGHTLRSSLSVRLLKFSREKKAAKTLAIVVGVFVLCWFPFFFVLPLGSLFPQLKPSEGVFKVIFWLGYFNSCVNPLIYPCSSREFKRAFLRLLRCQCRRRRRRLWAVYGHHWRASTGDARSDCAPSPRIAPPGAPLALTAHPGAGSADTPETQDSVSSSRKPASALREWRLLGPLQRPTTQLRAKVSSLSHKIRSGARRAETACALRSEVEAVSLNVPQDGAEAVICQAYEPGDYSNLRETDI
T4 sequence (P43140 whole entry): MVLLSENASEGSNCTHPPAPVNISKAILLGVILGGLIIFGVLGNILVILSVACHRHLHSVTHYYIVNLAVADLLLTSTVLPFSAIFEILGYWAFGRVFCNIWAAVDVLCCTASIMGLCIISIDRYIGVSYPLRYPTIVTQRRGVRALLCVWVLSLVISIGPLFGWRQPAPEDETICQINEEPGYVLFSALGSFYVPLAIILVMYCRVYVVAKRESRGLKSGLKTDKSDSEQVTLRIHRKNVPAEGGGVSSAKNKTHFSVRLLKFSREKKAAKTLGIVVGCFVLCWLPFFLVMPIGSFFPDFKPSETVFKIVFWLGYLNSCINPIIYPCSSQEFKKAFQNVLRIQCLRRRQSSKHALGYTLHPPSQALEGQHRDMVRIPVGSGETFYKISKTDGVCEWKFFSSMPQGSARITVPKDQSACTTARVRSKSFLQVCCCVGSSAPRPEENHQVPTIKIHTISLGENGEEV
How it was run: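 Inhibition of [³H]prazosin (0.1 nM final) binding in rat cortex membranes; phentolamine (10 µM final) defines nonspecific binding.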

Rattus norvegicus [11] = experiment: Percent reversal of the increase on DOPA levels in the striatum of GBL-treated rats at a dose of 10 mg/kg ip; assay type: functional; details: route intraperitoneal
Mus musculus [12] = experiment: as §2; assay type: functional; details: ip; remark: listed apart in the source
How it was run: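 Mice dosed ip, then tested immediately for 1 h in darkened cylindrical photobeam chambers. Percent inhibition of locomotor activity relative to vehicle-treated animals; ED50 derived from three to six doses, n = 6-18 animals/dose.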

T1 sequence (P61169 whole entry): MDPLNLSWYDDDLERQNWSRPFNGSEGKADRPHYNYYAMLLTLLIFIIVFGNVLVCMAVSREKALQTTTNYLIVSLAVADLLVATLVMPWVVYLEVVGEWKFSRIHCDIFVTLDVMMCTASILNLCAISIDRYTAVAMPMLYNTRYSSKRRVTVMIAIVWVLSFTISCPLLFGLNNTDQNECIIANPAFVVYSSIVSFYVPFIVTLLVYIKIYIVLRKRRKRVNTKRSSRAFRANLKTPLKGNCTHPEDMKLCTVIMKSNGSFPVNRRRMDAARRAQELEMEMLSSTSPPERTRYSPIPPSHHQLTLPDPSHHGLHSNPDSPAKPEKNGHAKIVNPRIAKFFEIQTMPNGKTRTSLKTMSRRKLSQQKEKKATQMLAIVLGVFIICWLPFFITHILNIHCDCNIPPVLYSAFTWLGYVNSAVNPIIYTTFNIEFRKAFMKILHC

| SMILES | ED50 (Mus musculus [2]) [mg/kg] | Ki (D(2) dopamine receptor [5]) [nM] | ED50 (Rattus norvegicus [9]) [mg/kg] | further results |
| --- | --- | --- | --- | --- |
| Oc1ccc(C#CCCN2CC=C(c3ccccc3)CC2)cc1 | 1.5 |  |  | Ki (D(2) dopamine receptor [1]): 54 nM; ED50 (Rattus norvegicus [3]): > 30 mg/kg |
| Nc1ccc(C#CCCN2CC=C(c3ccccc3)CC2)cn1 | 0.06 | 33 | 2.5 | ED50 (Monkey): 2.8 mg/kg; Decrease (Rattus norvegicus [4]): 63%; Ki (D(1A) dopamine receptor): > 10000 nM; Ki [6]: 632 nM; Ki (D(2) dopamine receptor [7]): 19 nM; EC50 (D(2) dopamine receptor [8]): 0.5 nM; Ki (D(4) dopamine receptor): 278 nM; Ki (D(3) dopamine receptor): 7 nM |
| C(#Cc1cccnc1)CCN1CC=C(c2ccccc2)CC1 |  | 37 | 1.4 | ED50 (Monkey): 10.1 mg/kg; Decrease (Rattus norvegicus [4]): 100%; Ki (D(1A) dopamine receptor): 5000 nM; Ki [6]: 555 nM; Ki (D(2) dopamine receptor [7]): 3.3 nM; Ki [10]: 14.1 nM; EC50 (D(2) dopamine receptor [8]): 1.7 nM; Ki (D(4) dopamine receptor): 681 nM; Ki (D(3) dopamine receptor): 20 nM |
| C(#Cc1cccnc1)CCN1CCN(c2ncccn2)CC1 | > 30 | > 10000 |  |  |
| Oc1ccc2[nH]cc(CCCCN3CC=C(c4ccccc4)CC3)c2c1 [ROXINDOLE] | 0.2 | 9.1 | 12.8 | Decrease (Rattus norvegicus [4]): 100%; Decrease (Rattus norvegicus [11]): 64%; Ki (D(4) dopamine receptor): 24 nM; Ki (D(3) dopamine receptor): 0.4 nM |
| COc1ccc(C#CCCN2CC=C(c3ccccc3)CC2)cc1 | 3.3 | 327 | > 30 |  |
| C(#Cc1cccnc1)CCCN1CC=C(c2ccccc2)CC1 |  | 56 | 4.3 |  |
| C(#Cc1ccc2c(c1)OCCO2)CCN1CC=C(c2ccccc2)CC1 | 2.2 | 127 | > 30 |  |
| Nc1ccccc1C#CCCN1CC=C(c2ccccc2)CC1 |  |  | 23.9 | Ki (D(2) dopamine receptor [1]): 183 nM; ED50 (Mus musculus [12]): 1.6 mg/kg |
| C(#Cc1ccc2occc2c1)CCN1CC=C(c2ccccc2)CC1 | 2.5 | 440 | 10.6 |  |
| C(#Cc1ccccn1)CCN1CC=C(c2ccccc2)CC1 |  | 136 | 15.8 |  |
| C(#Cc1cnc2ccccc2c1)CN1CC=C(c2ccccc2)CC1 |  | > 10000 |  | ED50 (Mus musculus [12]): > 30 mg/kg |
